Results on 14 compounds are retold here after ChEMBL document CHEMBL1800044, “Structure-based design of novel boronic acid-based inhibitors of autotaxin” (J Med Chem, 2011).

The experiment concerns the target Autotaxin (Homo sapiens, UniProt Q13822). As to the kind of experiment: Inhibition of 6x-histidine-tagged human recombinant ATX expressed in HEK293 cells assessed as choline release using lysophosphatidylcholine as substrate after 4 hrs by choline release assay. A digest of the protocol: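 Recombinant ATX at 10 nM final (~20 nM in enzyme half) in 50 mM Tris-HCl pH 7.4, 0.01% Triton X-100, inhibitor added in DMSO. LPC (18:1) at 40 μM final, buffer with 10 mM MgCl2 and 10 mM CaCl2. Ten concentrations, 0.01–30 μM. Controls were DMSO alone and LPC without enzyme.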

What is called IC50 is the concentration at which inhibition is half-maximal.

As to `O=C(Nc1ccc(B(O)O)cc1)c1ccc(/C=C2\SC(=O)N(Cc3ccc(F)cc3)C2=O)cc1`, the IC50 was 147 nM.
For `O=C(NCc1ccc(B(O)O)cc1)c1ccc(/C=C2\SC(=O)N(Cc3ccc(F)cc3)C2=O)cc1` the value was 71 nM; for `O=C(Nc1ccc(/C=C2\SC(=O)N(Cc3ccc(F)cc3)C2=O)cc1)c1ccc(B(O)O)cc1`, 10 nM.
For `O=C1S/C(=C\c2ccc(NCc3ccc(B(O)O)cc3)cc2)C(=O)N1Cc1ccc(F)cc1` the value was 8.3 nM; for `O=C1S/C(=C\c2ccc(/C=C/c3ccc(B(O)O)cc3)cc2)C(=O)N1Cc1ccc(F)cc1`, above 5000 nM.
Consider `O=C1SC(Cc2ccc(OCc3ccc(B(O)O)cc3)cc2)C(=O)N1Cc1ccc(F)cc1` (centres undefined), for which the IC50 came out at 25 nM.
With `O=C1SC(Cc2ccc(OCc3ccc(B(O)O)cc3)cc2)C(O)N1Cc1ccc(F)cc1` (centres undefined), the IC50 was 1590 nM.
`O=c1sc(Cc2ccc(OCc3ccc(B(O)O)cc3)cc2)cn1Cc1ccc(F)cc1`: the half-inhibitory concentration (IC50) turned out to be 683 nM.
Turning to `O=C1N/C(=C\c2ccc(OCc3ccc(B(O)O)cc3)cc2)C(=O)N1Cc1ccc(F)cc1`, the IC50 was found to be 26 nM.
With `CN1C(=O)N(Cc2ccc(F)cc2)C(=O)/C1=C\c1ccc(OCc2ccc(B(O)O)cc2)cc1` the figure was 5.3 nM; with `CN1C(=O)N(Cc2ccc(F)cc2)C(=O)/C1=C/c1ccc(OCc2ccc(B(O)O)cc2)cc1`, 6.7 nM.
For `O=C1C/C(=C\c2ccc(OCc3ccc(B(O)O)cc3)cc2)C(=O)N1Cc1ccc(F)cc1` the value was 7.3 nM; for `O=C1[C@@H]2Cc3ccc(OCc4ccc(B(O)O)cc4)cc3CN2C(=O)N1Cc1ccc(F)cc1`, 55 nM.
Regarding `O=C1[C@H]2Cc3ccc(OCc4ccc(B(O)O)cc4)cc3CN2C(=O)N1Cc1ccc(F)cc1`, the half-inhibitory concentration (IC50) came to 59 nM.
